Source: ChEMBL document CHEMBL4316593 (Eur J Med Chem, 2019)
Activity calls are given as the source filed them. No cut-off for these calls is given here.

Columns and labels:
[1] = Inhibition of RTK/PI3K/AKT/mTOR signaling in human U87 cells assessed as down regulation of ZNF106 gene expression at cytotoxic IC50 measured after 48 hrs relative to control; type: cell-based; settings: U-87MG ATCC
Procedure, shortened: (§1)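 Cells were exposed for 48hrs at 37°C in humidified 5% CO₂ to the compound at its previously determined IC₅₀, with Cisplatin at its IC₅₀ and an untreated negative control alongside. Each condition was run in triplicate. RNA was isolated from all samples by the same protocol. Genes were called differentially expressed by DESeq2 at q-value < 0.05 and fold change > 1.5.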

U-87 MG [2] = test: Induction of apoptosis in human U87 cells assessed as change in ERN1 gene expression at cytotoxic IC50 measured after 48 hrs […] relative to control; type: functional, U-87MG ATCC
Procedure, shortened: (§2)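 U87 cells grown in MEM with 10% FBS at 37°C, 5% CO2. Cells exposed to IC50 of test compound for 48 hrs, alongside untreated and cisplatin controls, each condition in triplicate. RNA isolated and profiled; differential expression called with DESeq2 (q-value < 0.05, fold change > 1.5), fold change versus untreated.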

[3] = Inhibition of RTK/PI3K/AKT/mTOR signaling in human U87 cells assessed as up regulation of RHOA gene expression at cytotoxic IC50 measured after 48 hrs relative to control; type: cell-based; settings: U-87MG ATCC; procedure, shortened: as §1
[4] = Inhibition of RTK/PI3K/AKT/mTOR signaling in human U87 cells assessed as up regulation of tribbles pseudokinase 2 gene expression at cytotoxic IC50 measured after 48 hrs relative to control; type: cell-based; settings: U-87MG ATCC
[5] = Inhibition of RTK/PI3K/AKT/mTOR signaling in human U87 cells assessed as up regulation of CPLX1 gene expression at cytotoxic IC50 measured after 48 hrs relative to control; type: cell-based; settings: U-87MG ATCC; procedure, shortened: as §1
U-87 MG [6] = test: Induction of DNA damage in human U87 cells assessed as change in CDK1 gene expression at cytotoxic IC50 measured after 48 hrs […] relative to control; type: functional, U-87MG ATCC
Procedure, shortened: (§3)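 U87 expression profiling. Cells incubated 48hrs at 37°C, 5% CO₂ with the IC₅₀ concentration, alongside a cisplatin and an untreated control, in triplicate. RNA was isolated by one common protocol and profiled. DEGs were called with DESeq2 (q < 0.05, fold change > 1.5) and expressed as fold change versus untreated.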

U-87 MG [7] = test: Induction of DNA damage in human U87 cells assessed as change in BRCA1 gene expression at cytotoxic IC50 measured after 48 hrs […] relative to control; type: functional, U-87MG ATCC; procedure, shortened: as §3
[8] = Inhibition of RTK/PI3K/AKT/mTOR signaling in human U87 cells assessed as up regulation of CAPN1 gene expression at cytotoxic IC50 measured after 48 hrs relative to control; type: cell-based; settings: U-87MG ATCC; procedure, shortened: as §1
[9] = Inhibition of RTK/PI3K/AKT/mTOR signaling in human U87 cells assessed as up regulation of erythrocyte membrane protein band 4.1 gene expression at cytotoxic IC50 measured after 48 hrs relative to control; type: cell-based
[10] = Inhibition of RTK/PI3K/AKT/mTOR signaling in human U87 cells assessed as down regulation of TOMM34 gene expression at cytotoxic IC50 measured after 48 hrs relative to control; type: cell-based; settings: U-87MG ATCC; procedure, shortened: as §1
LN-229 [11] = test: Cytotoxicity against human LN229 cells assessed as reduction in cell proliferation measured after 48 hrs by trypan blue dye-based cell counting analysis; settings: LN-229, 48 h
U-87 MG [12] = test: Induction of apoptosis in human U87 cells assessed as change in CAPN1 gene expression at cytotoxic IC50 measured after 48 hrs […] relative to control; type: functional, U-87MG ATCC; procedure, shortened: as §2
U-87 MG [13] = test: Induction of DNA damage in human U87 cells assessed as change in PLK2 gene expression at cytotoxic IC50 measured after 48 hrs […] relative to control; type: functional, U-87MG ATCC; procedure, shortened: as §3
U-87 MG [14] = test: Cell cycle arrest in human U87 cells assessed as change in GADD45B gene expression at cytotoxic IC50 measured after 48 hrs […] relative to control; type: functional, U-87MG ATCC; procedure, shortened: as §3
[15] = Inhibition of RTK/PI3K/AKT/mTOR signaling in human U87 cells assessed as up regulation of AXL gene expression at cytotoxic IC50 measured after 48 hrs relative to control; type: cell-based; settings: U-87MG ATCC; procedure, shortened: as §1
[16] = Inhibition of RTK/PI3K/AKT/mTOR signaling in human U87 cells assessed as down regulation of FLII gene expression at cytotoxic IC50 measured after 48 hrs relative to control; type: cell-based; settings: U-87MG ATCC; procedure, shortened: as §2
U-87 MG [17] = test: Induction of DNA damage in human U87 cells assessed as change in PEA15 gene expression at cytotoxic IC50 measured after 48 hrs […] relative to control; type: functional, U-87MG ATCC; procedure, shortened: as §3
U-87 MG [18] = test: Cell cycle arrest in human U87 cells assessed as change in CDK6 gene expression at cytotoxic IC50 measured after 48 hrs […] relative to control; type: functional, U-87MG ATCC; procedure, shortened: as §3
U-87 MG [19] = test: Cell cycle arrest in human U87 cells assessed as change in CREBBP gene expression at cytotoxic IC50 measured after 48 hrs […] relative to control; type: functional, U-87MG ATCC; procedure, shortened: as §3
[20] = Inhibition of RTK/PI3K/AKT/mTOR signaling in human U87 cells assessed as up regulation of ubiquitin-fold modifier conjugating enzyme 1 gene expression at cytotoxic IC50 measured after 48 hrs relative to control; type: cell-based; settings: U-87MG ATCC
[21] = Inhibition of RTK/PI3K/AKT/mTOR signaling in human U87 cells assessed as up regulation of proline-serine-threonine phosphatase interacting protein 2 gene expression at cytotoxic IC50 measured after 48 hrs relative to control; type: cell-based; settings: U-87MG ATCC
[22] = Inhibition of RTK/PI3K/AKT/mTOR signaling in human U87 cells assessed as down regulation of COG1 gene expression at cytotoxic IC50 measured after 48 hrs relative to control; type: cell-based; settings: U-87MG ATCC; procedure, shortened: as §2
[23] = Inhibition of RTK/PI3K/AKT/mTOR signaling in human U87 cells assessed as up regulation of MYC gene expression at cytotoxic IC50 measured after 48 hrs relative to control; type: cell-based; settings: U-87MG ATCC; procedure, shortened: as §1
U-87 MG [24] = test: Induction of DNA damage in human U87 cells assessed as change in SFN gene expression at cytotoxic IC50 measured after 48 hrs […] relative to control; type: functional, U-87MG ATCC; procedure, shortened: as §2
[25] = Inhibition of RTK/PI3K/AKT/mTOR signaling in human U87 cells assessed as up regulation of NCOR2 gene expression at cytotoxic IC50 measured after 48 hrs relative to control; type: cell-based; settings: U-87MG ATCC; procedure, shortened: as §1
U-87 MG [26] = test: Induction of apoptosis in human U87 cells assessed as change in PMAIP1 gene expression at cytotoxic IC50 measured after 48 hrs […] relative to control; type: functional, U-87MG ATCC; procedure, shortened: as §2
LN-229 [27] = test: Cell cycle arrest in human LN229 cells assessed as decrease in accumulation at S-phase at cytotoxic IC50 measured after 48 hrs by propidium iodide staining based fluorescence cell imaging analysis; type: functional
Procedure, shortened: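 Cell cycle by PI staining. Cells seeded at 1×10^6 and grown overnight at 37°C, 5% CO₂, then exposed for 48hrs at their IC₅₀ concentration, with DMSO and cisplatin controls. Cells were trypsinized, washed in cold PBS and fixed in 70% ethanol at 4°C for 30 min. They were stained with PI in Triton X-100/RNase for 15 min at 37°C and imaged by fluorescence microscopy. Reported as mean ± S.E.M of triplicates.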

[28] = Inhibition of RTK/PI3K/AKT/mTOR signaling in human U87 cells assessed as up regulation of basic transcription factor 3 like 4 gene expression at cytotoxic IC50 measured after 48 hrs relative to control; type: cell-based; settings: U-87MG ATCC

CC(=O)C(=NNc1ccccc1C#N)C(C)=O
log2FC [1]: -0.749
log2FC (U-87 MG [2]): -1.369
log2FC [3]: 0.32
log2FC [4]: 1.41
log2FC [5]: 1.75
fold change (FC) (U-87 MG [6]): 1.569
fold change (FC) (U-87 MG [7]): 2.408
log2FC [8]: 0.475
log2FC [9]: 1.26
log2FC [10]: -1.47
IC50 (LN-229 [11]): 87 µM
log2FC (U-87 MG [12]): 0.8843
fold change (FC) (U-87 MG [13]): 1.28
fold change (FC) (U-87 MG [14]): -2.899
log2FC [15]: 1.89
log2FC [16]: -0.583
fold change (FC) (U-87 MG [17]): -1.195
fold change (FC) (U-87 MG [18]): -1.311
fold change (FC) (U-87 MG [19]): -1.086
log2FC [20]: 0.669
log2FC [21]: 0.785
log2FC [22]: -0.632
log2FC [23]: 0.54
fold change (FC) (U-87 MG [24]): 1.949
log2FC [25]: 0.558
log2FC (U-87 MG [26]): 1.102
Activity (LN-229 [27]): Active
log2FC [28]: 0.896
